HTR2A ag: mouse Htr2a agonists via beta-arrestin recruitment, primary screen, cell-based, luminescence; 5-hydroxytryptamine receptor 2A (Mus musculus), P35363; CHO-K1 mHTR2A beta-arrestin complementation; percent of 30 µM serotonin response; activation, % at 7.6 µM; 0.66% of 360,000 active; AID 624169, 2012;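 active means activation above a run cutoff, the mean activation of all tested compounds plus 3 SD, cut at about 14% in these data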;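 further: 0% = plate median of compound wells and 100% = 30 µM serotonin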
CHRM1 agonist: human M1 muscarinic receptor agonists, primary screen, Fluo-8 calcium fluorescence, CHO-K1 cells, HTS; 0.33% of 360,000 active; CHO-K1 hM1, agonist mode; 0% DMSO, 100% acetylcholine EC100; activation, % at 3 µM; AID 588814, 2011;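 active means activation above the run's mean compound activation plus 3 SD, cut at about 16% in these data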;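 further: peak over basal fluorescence ratio within a 140 s kinetic read after compound addition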
Target sequence (P11229 whole entry, looked up): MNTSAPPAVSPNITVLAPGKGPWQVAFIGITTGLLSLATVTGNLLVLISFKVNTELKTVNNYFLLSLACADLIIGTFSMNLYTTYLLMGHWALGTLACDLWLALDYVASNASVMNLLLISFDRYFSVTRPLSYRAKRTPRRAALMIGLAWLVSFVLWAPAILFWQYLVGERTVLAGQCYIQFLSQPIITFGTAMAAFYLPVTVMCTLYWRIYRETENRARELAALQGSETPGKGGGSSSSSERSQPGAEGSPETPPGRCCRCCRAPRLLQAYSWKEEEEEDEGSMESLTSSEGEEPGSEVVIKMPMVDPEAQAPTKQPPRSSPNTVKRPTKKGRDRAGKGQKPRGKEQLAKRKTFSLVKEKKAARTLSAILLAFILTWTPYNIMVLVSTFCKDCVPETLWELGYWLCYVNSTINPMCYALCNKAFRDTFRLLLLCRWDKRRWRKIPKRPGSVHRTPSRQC
TAAR1 antagonist: human TAAR1 antagonists, primary screen, Fluo-8 calcium fluorescence, CHO RD-HGA16 cells. Trace amine-associated receptor 1 (Homo sapiens), Q96RJ0. antagonist. inhibition, % at 3 µM. 1.5% of 360,000 active. AID 624466, 2012;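 active means inhibition above a per-plate cutoff, the mean inhibition of test compounds on that plate plus 3 SD, cut at about 49% in these data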;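 further: 0% = DMSO plus EC80 beta-PEA response and 100% = DMSO alone without agonist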
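Test system – hTAAR1-expressing CHO RD-HGA16 cells, Gα16-coupled · Also added – β-PEA at EC80 concentration, post-compound challenge · Compound – 3 µM, single point · Incubation – dye loading 75 min at 37 °C, then 30 min room temperature · Measured by – Fluo-8 intracellular calcium dye fluorescence, real-time kinetic reads · Benchmarks – vehicle and agonist controls · Replicates – singlicate, one well per test compound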
M1 PAM: human M1 muscarinic receptor positive allosteric modulators, primary screen, CHO-K1 cells, Fluo-8 calcium fluorescence, 1536-well. Muscarinic acetylcholine receptor M1 (Homo sapiens), P11229. CHO-K1 hM1, ACh EC20; 0% = ACh EC20, 100% = maximal ACh. activation, % at 3 µM. 0.088% of 360,000 active. AID 588819, 2011; in the data active means activation above about 19%, passing the limit was not always enough
TAAR1 agonist: human TAAR1 agonists, primary screen, Fluo-8 calcium fluorescence, CHO RD-HGA16 cells; vehicle wells 0%, saturating PEA agonist 100%; activation, % at 3 µM; 0.99% of 360,000 active;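 active means activation above the mean activation of all test compounds in the run plus 3 SD, cut at about 38% in these data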
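System: CHO-derived RD-HGA16 cells with stable Gα16 and human TAAR1 / Times: 17-24 h plating, Fluo-8 75 min 37 °C, 30 min RT / Technique: calcium-sensitive Fluo-8 signal, excitation 470-495, emission 515-575 nm / Measure: % activation relative to PEA EC100 response / Benchmarks: DMSO and PEA EC100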
M1 antag: human M1 muscarinic receptor antagonists, primary screen, CHO-K1 cells, Fluo-8 calcium fluorescence, 1536-well; Muscarinic acetylcholine receptor M1 (Homo sapiens), P11229; 1.3% of 360,000 active; CHO-K1 hM1, ACh EC80 antagonist; AID 588852, 2011; inhibition, % at 3 µM;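 active means percent inhibition above its own plate's cutoff, namely the mean of that plate's compound wells plus 3 SD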;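 further: peak over basal fluorescence ratio during 140 s after agonist addition; 0% = ACh EC80 plus DMSO and 100% = DMSO alone without agonist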
nonsel antag count: nonselective antagonists in TAAR1 counter-screen cells, counter-screen for hTAAR1 antagonist project, cell-based, fluorescence, calcium | counterscreen cell line, antagonist mode | inhibition, % at 3 µM | 77% of 2,400 active | AID 651780, 2012 | shares compounds with TAAR1 antagonist; in the data active means inhibition above about 22%;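 further: CHO-Ga16 host cells stimulated with ATP at an EC80 level; 0% = agonist EC80 plus vehicle and 100% = vehicle without agonist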
TAAR1 ant conf: human TAAR1 antagonists, retest of hits, confirmation, cell-based, fluorescence. shares compounds with TAAR1 antagonist. TAAR1-expressing cells, fluorescence antagonist read-out. inhibition, % at 3 µM. 40% of 2,400 active. AID 651785, 2012; in the data active means inhibition above about 49%;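 further: CHO-Ga16 host cells challenged with agonist PEA near its EC80; 0% = agonist at EC80 plus vehicle and 100% = vehicle with no agonist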
Ga16 nonsel ag: calcium activation in Ga16-expressing cells, counter-screen for TAAR1 antagonist project, cell-based, fluorescence | shares compounds with TAAR1 antagonist | agonist counterscreen | activation, % at 3 µM | 18% of 2,400 active; in the data active means activation above about 12%;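 further: 0% = vehicle wells and 100% = saturating stimulus response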
TAAR1 ag count: TAAR1 activation by candidate antagonists – cell-based, fluorescence, counter-screen for TAAR1 antagonist project; shares compounds with TAAR1 antagonist; hTAAR1 cell line, agonist mode; activation, % at 3 µM; 2% of 2,400 active; in the data active means activation above about 37%;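 further: CHO cells stably expressing TAAR1 with calcium dye readout; 0% = DMSO vehicle and 100% = full agonist response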
Numbers without * were called inactive; . = no result shown. Rows were chosen to be rich in hits. Some 3.9% of all compounds tested hit in one or more screens of this group.

SMILES	HTR2A ag	CHRM1 agonist	TAAR1 antagonist	M1 PAM	TAAR1 agonist	M1 antag	nonsel antag count	TAAR1 ant conf	Ga16 nonsel ag	TAAR1 ag count
Cc1cc(C(=O)CSc2nnc(-c3ccccc3)o2)c(C)n1CC1COc2ccccc2O1 (configuration not stated)	5	-3	-2	6	19	-6	.	.	.	.
COc1ccc(NC(=O)NC2(C(=O)N3CCN(C)CC3)CCCCC2)cc1	-3	-1	-7	-1	2	10	.	.	.	.
Cc1cn2c(=O)c3ncn(C4OC(CO)C(O)C4O)c3n(C)c2n1 (configuration not stated)	.	.	11	.	0	.	.	.	.	.
COc1cccc(-c2cccc3c4c([nH]c23)[C@@H]2C[C@H]3[C@@H](C(=O)N2CC4)[C@H](C)ON3C)c1	.	.	53*	.	6	.	22*	36	5	9
CCOC(=O)C1CCCN(C(=O)c2ccc(S(=O)(=O)N3CCOCC3)cc2)C1 (configuration not stated)	6	0	6	-7	3	17	.	.	.	.
COc1ccc(/C(C)=N/NC(=O)CN(c2ccc(OC)cc2)S(=O)(=O)c2ccccc2)cc1	-5	-5	-18	-2	-1	4	.	.	.	.
C#Cc1cccc(NC(=O)c2ccc3c(c2)C(=O)N(Cc2cccnc2)C3=O)c1	-3	2	85*	-11	15	34*	42*	61*	14*	14
O=C(COC(=O)c1cccs1)NC1CCCC1	4	-2	3	9	2	6	.	.	.	.
CCCCn1c(N)c(N(CC(C)C)C(=O)C2CC(=O)N(Cc3ccccc3)C2)c(=O)[nH]c1=O (configuration not stated)	3	-2	7	0	0	-2	.	.	.	.
CCN(C[C@H]1N[C@@](Cc2ccccc2)(C(=O)OC)[C@H]2C(=O)N(C)C(=O)[C@@H]12)S(=O)(=O)c1ccc(OC(F)(F)F)cc1	-1	-2	64*	-13	12	18	26*	42	7	4
Cc1nc(-c2cccc(NC(=O)c3ccc(-n4cccn4)cc3)c2)cs1	3	-2	63*	-13	28	24	22*	47	11	8
CC(C)c1ccc(NC(=O)N(CCc2nc3ccccc3[nH]2)C2CCCC2)cc1	-8	-3	54*	0	4	3	30*	38	5	6
CC(=O)Nc1ccc(C(=O)Nc2cccc(S(=O)(=O)N(C)c3ccccc3)c2)cc1	7	0	52*	0	18	6	33*	44	9	5
O=S1(=O)C[C@H](N2CCN(CC3CC3)CC2)[C@@H](COCc2ccccc2)N1	2	-10	5	-6	0	10	.	.	.	.
O=C(NCCN1C(=O)S/C(=C\c2ccccc2)C1=O)C1CCN(S(=O)(=O)c2cccs2)CC1	-1	-2	67*	-4	20	6	46*	52*	15*	8
CCOc1ccc(N(C(=O)c2snc(C(N)=O)c2N)C(C(=O)NCC2CCCO2)c2ccc(C)o2)cc1 (configuration not stated)	-4	-5	-16	3	-5	0	.	.	.	.
CC(C)(C)c1nnc(N/N=C/c2ccccc2O)n(N)c1=O	-3	2	59*	-17	25	27	42*	64*	19*	17
O=C1C2C(c3ccccc3)(C(=O)N1c1ccc(Cl)cc1)C2(c1ccccc1)c1ccccc1 (configuration not stated)	7	-3	62*	-10	3	12	16	35	4	13
CCCCCC[n+]1c(-c2ccc(Cl)cc2Cl)csc1Nc1ccccc1	5	-3	-22	1	3	-7	.	.	.	.
O=C(c1cc(-c2ccncc2)nc2ccc(Cl)cc12)N1CCN(Cc2ccc3c(c2)OCO3)CC1	0	-2	58*	-5	20	22	32*	53*	10	10
CC(C)CN1CCC(=O)N([C@H](CSc2ccccc2)Cc2ccccc2)CC1	4	-7	53*	-16	10	17	18	30	11	18
CCN1CCN(c2ncnc3c2c(-c2ccccc2)cn3-c2ccc(F)cc2)CC1	-6	-5	15	5	12	-6	.	.	.	.
CC[N+]1(CC(O)COC2CC(C)CC(C)(C)C2)CCOCC1 (configuration not stated)	-2	-8	4	-17	3	10	.	.	.	.
O=C(N/N=C/c1ccc(OC(=O)c2ccccc2Br)cc1)c1ccccn1	-1	-1	52*	0	7	-3	30*	44	7	5
CN(C)c1ccc(C(=O)C=Cc2ccc([N+](=O)[O-])cc2)cc1	2	-1	2	2	0	-6	.	.	.	.
COc1cc(C)c(CN2CCC(Oc3ccc(C(=O)N4CCCC4)cc3)CC2)cc1C	-5	-5	-14	1	-1	-6	.	.	.	.
O=C(COC(=O)c1c2c(nc3ccccc13)CCCC2)c1cccs1	-2	-7	53*	-17	6	-2	26*	36	2	1
Fc1ccc2cnc(-c3ccccc3)c(-c3ccc(C(F)(F)F)cc3)c2c1	6	-2	63*	3	0	-2	9	37	4	-1
COC(=O)CSc1nc2ccc(NC(=O)c3ccccc3C(=O)N3CCOCC3)cc2s1	3	1	55*	-7	22	8	24*	50*	9	8

Bioassay records: PubChem, The Scripps Research Institute Molecular Screening Center
